{"data": "Published values of several laboratories", "target": "Rhodopsin kinase GRK7 (GRK7, Homo sapiens, UniProt Q8WTQ7)", "Sequence (Q8WTQ7 1-553, as in one of the studies)": "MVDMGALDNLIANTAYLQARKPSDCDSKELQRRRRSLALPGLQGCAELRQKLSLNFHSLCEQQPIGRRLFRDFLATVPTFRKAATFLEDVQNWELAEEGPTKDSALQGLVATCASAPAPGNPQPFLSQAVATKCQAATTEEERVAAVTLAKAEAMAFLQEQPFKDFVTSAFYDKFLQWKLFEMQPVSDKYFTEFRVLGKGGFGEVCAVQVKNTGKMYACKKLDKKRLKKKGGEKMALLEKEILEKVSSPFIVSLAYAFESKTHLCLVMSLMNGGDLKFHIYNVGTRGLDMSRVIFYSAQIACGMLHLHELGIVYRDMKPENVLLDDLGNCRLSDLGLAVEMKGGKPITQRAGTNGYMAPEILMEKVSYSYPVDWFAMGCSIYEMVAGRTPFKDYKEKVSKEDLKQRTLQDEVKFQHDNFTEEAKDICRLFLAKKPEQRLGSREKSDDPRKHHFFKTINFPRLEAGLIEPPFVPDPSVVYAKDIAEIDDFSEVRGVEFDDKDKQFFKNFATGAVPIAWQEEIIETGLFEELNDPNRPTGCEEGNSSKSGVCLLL", "note": "Each line is one published result; the experiments were not run side by side."}
{"Compound": "COc1cc(Cl)c(C(=O)N[C@@H](CN[C@H]2CC[C@@H](N)CC2)Cc2ccc(C#N)cc2)cc1-c1ccc(CN[C@H](C)c2ccc(C)cc2)o1", "effect on": "enzyme activity", "mode": "inhibitor", "concentration": "1 µM", "measurement": "remaining activity", "value": "102%"}
{"Compound": "O=C1Nc2ccc(Cl)cc2C1=Cc1cc(Cl)c(O)c(Cl)c1", "effect on": "cell-free assay", "concentration": "0.5 µM", "measurement": "remaining signal", "value": "97.3%"}
{"Compound": "O=C(N1CCS(=O)(=O)CC1)N1C[C@H](c2ccc(OC(F)(F)F)cc2)C[C@H](c2nc(C3CC3)no2)C1", "effect on": "cell-free assay", "technique": "competition with immobilised ligand", "concentration": "1 µM", "measurement": "remaining binding", "value": "100%"}
{"Compound": "C[C@@H]1CCN(c2nccc(-c3cnn4ncccc34)n2)C1", "effect on": "binding", "concentration": "1 µM", "measurement": "remaining binding", "value": "82%"}
{"Compound": "CS(=O)(=O)c1cc(C2(NC(=O)c3cncc4c3cnn4-c3ccc(F)cc3)CC2)ccn1", "effect on": "cell-free assay", "technique": "competition with immobilised ligand", "concentration": "1 µM", "measurement": "remaining binding", "value": "96%"}
{"Compound": "Cc1sc(C(=O)NC2COC2)cc1-n1cc(NC(=O)Nc2c(F)cccc2Cl)cn1", "effect on": "enzyme activity", "mode": "inhibitor", "concentration": "10 µM", "measurement": "remaining activity", "value": "99.9%"}
{"Compound": "Cc1nc(Cc2cccc(C(F)(F)F)c2)sc1-c1ccc(C(N)=O)nc1", "effect on": "cell-free assay", "technique": "competition with immobilised ligand", "concentration": "1 µM", "measurement": "remaining binding", "value": "100%"}
{"Compound": "CC(C)(C)c1nc2c(s1)c1nc(N)ncc1c1ccc(NS(=O)(=O)c3c(F)cccc3F)c(F)c12", "effect on": "enzyme activity", "mode": "inhibitor", "technique": "radiometric", "concentration": "1 µM", "measurement": "remaining activity", "value": "81%"}
{"Compound": "CC(C)(O)[C@H]1CC[C@H](Nc2ccc3ncc(-c4cccc(C(F)(F)F)c4)n3n2)CC1", "effect on": "enzyme activity", "mode": "inhibitor", "concentration": "1 µM", "measurement": "remaining activity", "value": "38%"}
{"Compound": "N#CCCc1ccc2c(c1)-c1[nH]c3ccc([N+](=O)[O-])cc3c1CC(=O)N2", "effect on": "cell-free assay", "concentration": "0.5 µM", "measurement": "remaining signal", "value": "97.7%"}
{"Compound": "CCC(=O)N[C@H]1CC[C@@H](C(=O)N(C)c2ccc(-c3nc4ccccc4o3)cc2)C1", "effect on": "cell-free assay", "technique": "competition with immobilised ligand", "concentration": "1 µM", "measurement": "remaining binding", "value": "82%"}
{"Compound": "COc1cc2ncnc(Nc3ccc(Oc4ccccc4)cc3C)c2cc1OC", "effect on": "enzyme activity", "mode": "inhibitor", "concentration": "1 µM", "measurement": "inhibition", "value": "-3%"}
{"Compound": "O=C1NC(=O)c2cc(Nc3ccc(F)cc3)c(Nc3ccc(F)cc3)cc21", "effect on": "cell-free assay", "concentration": "0.5 µM", "measurement": "remaining signal", "value": "106%"}
{"Compound": "CN1CCN(c2cnc3c(C4CCN(C(=O)c5ccc(OC(F)(F)F)cc5N)CC4)ncnc3c2)CC1", "effect on": "cell-free assay", "technique": "competition with immobilised ligand", "concentration": "1 µM", "measurement": "remaining binding", "value": "87%"}
{"Compound": "Cc1cc(NC(=O)c2cccc3cc(-c4cccc5[nH]nc(N)c45)ccc23)ccc1F", "effect on": "enzyme activity", "mode": "inhibitor", "concentration": "0.1 µM", "measurement": "activity vs control", "value": "114%"}
{"Compound": "Cc1ccc(C(=O)Nc2ccc(CN3CCN(C)CC3)c(C(F)(F)F)c2)cc1C#Cc1cnc2cccnn12", "effect on": "enzyme activity", "mode": "inhibitor", "concentration": "23.5 nM", "measurement": "remaining activity", "value": "94%"}
{"Compound": "CN1CC(Oc2cnc(C#N)cc2-c2ccn3nc(NC(=O)C4CC4)cc3c2)C1", "effect on": "enzyme activity", "mode": "inhibitor", "concentration": "1 µM", "measurement": "inhibition", "value": "-8%"}
